# In ChEMBL document CHEMBL2163282, “Discovery and characterization of AZD9272 and AZD6538-Two novel mGluR5 negative allosteric modulators selected for clinical development” (Bioorg Med Chem Lett, 2012):
# Tests used:
# [1] = target: T1, Metabotropic glutamate receptor 5 (Homo sapiens, UniProt P41594); test: Negative allosteric modulation of human recombinant mGluR5 expressed in HEK293 cells expressing GLAST assessed as inhibition of DHPG-induced intracellular Ca2+ level after 30 mins by FLIPR assay
# Target sequence in this assay (P41594 whole entry): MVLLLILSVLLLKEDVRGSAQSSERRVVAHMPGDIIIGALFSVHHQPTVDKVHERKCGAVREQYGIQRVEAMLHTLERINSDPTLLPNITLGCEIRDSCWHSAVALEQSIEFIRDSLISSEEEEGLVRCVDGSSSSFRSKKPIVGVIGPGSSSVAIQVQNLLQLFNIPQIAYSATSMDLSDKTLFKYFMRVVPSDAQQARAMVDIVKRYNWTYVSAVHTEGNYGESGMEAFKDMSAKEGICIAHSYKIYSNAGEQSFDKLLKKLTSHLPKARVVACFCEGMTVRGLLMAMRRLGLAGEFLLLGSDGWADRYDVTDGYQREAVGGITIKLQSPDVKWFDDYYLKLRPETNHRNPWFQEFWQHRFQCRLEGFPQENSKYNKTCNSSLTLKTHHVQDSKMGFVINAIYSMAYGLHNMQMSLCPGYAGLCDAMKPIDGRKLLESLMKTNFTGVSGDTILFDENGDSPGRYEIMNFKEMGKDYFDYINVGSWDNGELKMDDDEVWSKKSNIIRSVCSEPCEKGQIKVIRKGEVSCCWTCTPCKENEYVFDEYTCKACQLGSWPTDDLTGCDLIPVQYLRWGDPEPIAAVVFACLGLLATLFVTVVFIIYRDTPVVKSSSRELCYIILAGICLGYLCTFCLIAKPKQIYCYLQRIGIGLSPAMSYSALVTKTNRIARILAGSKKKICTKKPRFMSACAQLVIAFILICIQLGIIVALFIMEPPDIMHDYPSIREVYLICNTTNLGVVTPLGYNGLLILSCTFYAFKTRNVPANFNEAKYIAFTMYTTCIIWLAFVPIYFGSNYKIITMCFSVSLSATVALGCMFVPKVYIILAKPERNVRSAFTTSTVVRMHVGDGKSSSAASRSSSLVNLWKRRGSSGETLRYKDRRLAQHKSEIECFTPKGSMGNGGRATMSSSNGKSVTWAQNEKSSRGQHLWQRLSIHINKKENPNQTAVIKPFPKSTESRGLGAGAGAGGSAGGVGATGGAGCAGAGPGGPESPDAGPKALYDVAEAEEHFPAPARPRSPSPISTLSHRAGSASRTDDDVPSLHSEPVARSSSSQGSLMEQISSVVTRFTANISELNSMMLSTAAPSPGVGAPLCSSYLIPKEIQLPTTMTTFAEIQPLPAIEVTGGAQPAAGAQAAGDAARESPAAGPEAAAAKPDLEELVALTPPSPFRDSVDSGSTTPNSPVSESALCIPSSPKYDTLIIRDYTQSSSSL
# [2] = Intrinsic clearance in human liver microsomes; type: ADME, Microsome; conditions: read-out: CLH
# In short: (§1)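 Intrinsic clearance was determined in human or rat microsomes and expressed per min per mg protein.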
# [3] = Equilibrium solubility of the compound […]; type: physicochemical
# In short: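 Solubility was measured by a dried-DMSO rapid-throughput method.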
# [4] = Intrinsic clearance in rat liver microsomes; type: ADME, Microsome; conditions: read-out: CLH; in short: as §1
# [5] = test system: Brain; test: Drug uptake in Sprague-Dawley rat brain at 10 and 30 nmol/kg, iv administered as infusion after 5 mins by autoradiographic analysis; type: ADME, organism-based; conditions: in vivo
# In short: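 Rats were dosed intravenously with [3H]AZD9272 at 10 or 30 nmol/kg. Five minutes later, brains were removed and sectioned sagittally. Radiolabel distribution was assessed by conventional autoradiography.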
# [6] = target: T1, Metabotropic glutamate receptor 5; test: Binding affinity to human mGluR5 expressed in HEK293 cell membranes expressing GLAST by scintillation counting
# Target sequence in this assay (P41594 whole entry): as above
# [7] = target: T1, Metabotropic glutamate receptor 5; test: Binding affinity to human mGluR5 expressed in HEK293 cell membranes expressing GLAST after 1 hr by scintillation counter in presence of 10 nM MPEP
# In short: (§2)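 [3H]AZD9272 equilibrium saturation binding on membranes from human mGluR5-GHEK cells (HEK293 stably expressing glutamate/aspartate transporter), run without MPEP or with 10 or 20 nM MPEP; filtration termination; Kd and Bmax (pmol/mg protein) derived per assay, three separate assays.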
# Target sequence in this assay (P41594 whole entry): as above
# [8] = target: T1, Metabotropic glutamate receptor 5; test: Binding affinity to human mGluR5 expressed in HEK293 cell membranes expressing GLAST after 1 hr by scintillation counter in presence of 20 nM MPEP; in short: as §2
# Target sequence in this assay (P41594 whole entry): as above
# [9] = target: Metabotropic glutamate receptor 5 (Rattus norvegicus, UniProt P31424); test: Binding affinity to mGluR5 in Sprague-Dawley rat striatum after 60 mins by autoradiographic analysis
# Chain of Metabotropic glutamate receptor 5 (Rattus norvegicus, UniProt P31424) (P31424 whole entry): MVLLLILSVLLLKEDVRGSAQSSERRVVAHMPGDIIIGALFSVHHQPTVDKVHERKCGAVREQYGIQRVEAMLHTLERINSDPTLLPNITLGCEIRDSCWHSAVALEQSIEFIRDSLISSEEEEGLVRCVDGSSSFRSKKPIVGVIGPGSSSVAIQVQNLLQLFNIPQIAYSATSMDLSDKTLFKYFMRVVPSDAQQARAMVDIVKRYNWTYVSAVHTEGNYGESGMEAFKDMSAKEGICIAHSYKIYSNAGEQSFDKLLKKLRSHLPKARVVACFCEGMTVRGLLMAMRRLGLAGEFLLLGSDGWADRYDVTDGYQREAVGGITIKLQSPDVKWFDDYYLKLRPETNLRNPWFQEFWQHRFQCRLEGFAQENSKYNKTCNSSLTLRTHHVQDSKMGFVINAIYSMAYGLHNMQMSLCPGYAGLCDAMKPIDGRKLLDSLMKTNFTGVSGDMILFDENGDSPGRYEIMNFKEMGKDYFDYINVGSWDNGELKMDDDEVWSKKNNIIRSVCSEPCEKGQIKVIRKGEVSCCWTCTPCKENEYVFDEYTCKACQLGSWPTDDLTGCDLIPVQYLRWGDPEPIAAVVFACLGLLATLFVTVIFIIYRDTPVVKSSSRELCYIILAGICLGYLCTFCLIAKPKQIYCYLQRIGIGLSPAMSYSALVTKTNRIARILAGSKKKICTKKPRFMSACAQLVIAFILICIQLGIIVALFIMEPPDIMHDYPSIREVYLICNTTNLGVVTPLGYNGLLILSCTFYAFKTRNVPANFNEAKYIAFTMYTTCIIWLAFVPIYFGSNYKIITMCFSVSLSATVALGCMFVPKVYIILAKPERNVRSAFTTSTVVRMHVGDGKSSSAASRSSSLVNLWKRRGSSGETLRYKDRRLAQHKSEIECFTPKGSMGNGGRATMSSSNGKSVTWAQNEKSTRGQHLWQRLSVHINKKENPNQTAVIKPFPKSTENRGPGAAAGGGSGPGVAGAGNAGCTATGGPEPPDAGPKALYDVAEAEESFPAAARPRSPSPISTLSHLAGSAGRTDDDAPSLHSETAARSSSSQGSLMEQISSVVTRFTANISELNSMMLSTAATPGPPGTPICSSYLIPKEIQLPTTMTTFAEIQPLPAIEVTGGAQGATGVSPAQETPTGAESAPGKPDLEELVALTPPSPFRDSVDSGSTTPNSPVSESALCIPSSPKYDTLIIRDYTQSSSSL
# [10] = target: T1, Metabotropic glutamate receptor 5; test: Binding affinity to human mGluR5 expressed in HEK293 cell membranes expressing GLAST after 1 hr by scintillation counter in absence of MPEP; in short: as §2
# Target sequence in this assay (P41594 whole entry): as the sequence (P41594 whole entry) above
# [11] = target: T1, Metabotropic glutamate receptor 5; test: Binding affinity to human mGluR5 expressed in HEK293 cell membranes expressing GLAST assessed as per mg of protein after 1 hr by scintillation counter
# Target sequence in this assay (P41594 21-1212 limits assumed): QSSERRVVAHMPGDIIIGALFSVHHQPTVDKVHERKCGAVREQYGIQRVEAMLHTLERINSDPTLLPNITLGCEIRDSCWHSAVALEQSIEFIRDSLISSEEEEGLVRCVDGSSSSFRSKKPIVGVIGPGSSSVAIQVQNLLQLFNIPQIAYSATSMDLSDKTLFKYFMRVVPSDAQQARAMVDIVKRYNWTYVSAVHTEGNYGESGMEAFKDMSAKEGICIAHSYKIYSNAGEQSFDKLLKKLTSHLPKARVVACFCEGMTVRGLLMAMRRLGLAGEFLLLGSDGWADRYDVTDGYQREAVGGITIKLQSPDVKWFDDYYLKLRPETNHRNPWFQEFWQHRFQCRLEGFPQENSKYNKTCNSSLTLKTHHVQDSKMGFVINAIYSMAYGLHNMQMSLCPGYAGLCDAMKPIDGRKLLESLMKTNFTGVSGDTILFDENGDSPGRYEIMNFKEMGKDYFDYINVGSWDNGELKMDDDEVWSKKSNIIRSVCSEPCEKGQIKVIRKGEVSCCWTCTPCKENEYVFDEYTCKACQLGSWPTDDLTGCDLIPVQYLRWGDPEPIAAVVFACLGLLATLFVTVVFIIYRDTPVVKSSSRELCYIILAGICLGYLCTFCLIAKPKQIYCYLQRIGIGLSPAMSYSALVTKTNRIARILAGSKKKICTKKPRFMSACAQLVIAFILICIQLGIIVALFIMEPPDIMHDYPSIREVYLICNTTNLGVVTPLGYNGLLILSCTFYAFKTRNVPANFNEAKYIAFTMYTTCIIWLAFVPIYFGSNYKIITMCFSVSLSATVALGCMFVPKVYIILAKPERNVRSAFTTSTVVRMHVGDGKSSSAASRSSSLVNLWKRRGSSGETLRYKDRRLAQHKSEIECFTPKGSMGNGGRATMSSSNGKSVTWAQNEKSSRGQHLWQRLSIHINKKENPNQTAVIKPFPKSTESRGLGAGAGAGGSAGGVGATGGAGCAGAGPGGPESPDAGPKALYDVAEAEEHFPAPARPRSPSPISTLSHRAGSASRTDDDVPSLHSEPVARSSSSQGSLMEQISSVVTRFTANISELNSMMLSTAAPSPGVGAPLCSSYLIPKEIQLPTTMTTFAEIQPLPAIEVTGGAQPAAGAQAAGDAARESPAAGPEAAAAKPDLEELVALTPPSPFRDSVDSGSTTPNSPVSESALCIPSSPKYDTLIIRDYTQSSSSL
smiles,measurement,setting,value
NC(=O)c1ccccc1-c1nc(-c2ccccn2)no1,IC50,[1],3.3 µM
N#Cc1cc(F)cc(-c2nc(-c3ccccn3)co2)c1,IC50,[1],0.022 µM
Fc1cccc(-c2nc(-c3ccccn3)no2)c1,IC50,[1],0.845 µM
Clc1ccc(-c2nc(-c3ccccn3)no2)cc1Cl,IC50,[1],> 10 µM
FC(F)(F)c1cc(-c2nc(-c3ccccn3)no2)cc(C(F)(F)F)c1,IC50,[1],> 10 µM
Clc1cccc(-c2nc(-c3ccccn3)no2)c1Cl,IC50,[1],0.274 µM
Clc1ccc(-c2nc(-c3ccccn3)no2)cc1,IC50,[1],> 10 µM
Brc1cccc(-c2nc(-c3ccccn3)no2)c1,IC50,[1],0.118 µM
N#Cc1cc(F)cc(-c2nc(-c3ncccn3)no2)c1,IC50,[1],1.1 µM
N#Cc1cc(F)cc(-c2nc(-c3ccccn3)no2)c1,microsomal CLint,[2],92 µL/min/mg
same,solubility,[3],78.1 µM
same,microsomal CLint,[4],29 µL/min/mg
same,IC50,[1],0.025 µM
COc1cccc(-c2nc(-c3ccccn3)no2)c1,IC50,[1],0.54 µM
[3H]c1c(F)cc(-c2nc(-c3ccc(F)cn3)no2)cc1C#N,Drug uptake,[5],Active
same,Kd,[6],0.0028 µM
same,Kd,[7],0.0055 µM
same,Kd,[8],0.0072 µM
same,Kd,[9],0.0094 µM
same,Kd,[10],0.0038 µM
Cc1cccc(C#Cc2ccccc2)n1,Bmax,[11],4.4 pmol
Fc1cc(F)cc(-c2nc(-c3ccccn3)no2)c1,IC50,[1],0.154 µM
N#Cc1cc(C#N)cc(-c2nc(-c3ccccn3)no2)c1,IC50,[1],0.176 µM
N#Cc1cc(F)cc(-c2nc(-c3cnccn3)no2)c1,IC50,[1],4.7 µM
Clc1ccccc1-c1nc(-c2ccccn2)no1,IC50,[1],0.436 µM
N#Cc1cc(F)cc(-c2ccc(-c3ccccn3)o2)c1,IC50,[1],0.061 µM
Clc1cc(Cl)cc(-c2nc(-c3ccccn3)no2)c1,IC50,[1],0.142 µM
Clc1ccc(-c2nc(-c3ccccn3)no2)c(Cl)c1,IC50,[1],1.7 µM
O=[N+]([O-])c1cccc(-c2nc(-c3ccccn3)no2)c1,IC50,[1],0.236 µM
Clc1cccc(-c2nc(-c3ccccn3)no2)c1,IC50,[1],0.116 µM
N#Cc1cc(F)cc(-c2noc(-c3ccccn3)n2)c1,IC50,[1],0.023 µM
FC(F)(F)Oc1cccc(-c2nc(-c3ccccn3)no2)c1,IC50,[1],0.7 µM
Cc1cccc(-c2nc(-c3ccccn3)no2)c1,IC50,[1],0.443 µM
